Data set [1] is described as follows: Percentage unbound in human A549 cells at 1 uM after 4 hrs by equilibrium dialysis method. It is filed as ADME, cell-based. On the technique in general: Equilibrium dialysis compares concentrations on both sides of a semipermeable membrane.
The test system of data set [2] is A549. The data set is described as follows: Cellular uptake in human A549 cells incubated for 1 hr followed by compound washout measured after 8 hrs by HPLC-MS/MS analysis. The class given is ADME, cell-based. The settings on record: a549, 1 h. The method, boiled down:
(§1)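 A549 cells (wild-type EGFR) exposed to 1 µM extracellular compound for 1 h; intracellular content quantified by HPLC-ESI-MS/MS immediately after or 8 h after removal of compound (drug-free incubation) as pmol/mg protein; converted to µM using average cell volume per mg protein estimated from equilibrium distribution of 3-O-methyl-D-[1-³H]glucose in A549 cells.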

In data set [3] the test system is A549. Briefly: Cellular uptake in human A549 cells incubated for 1 hr followed by compound washout measured at 1 hr by HPLC-MS/MS analysis. It is filed as ADME, cell-based. The note with it: a549, 1 h. An outline of the steps:
as §1

A short description of data set [4]: Stability of the compound in human A549 cell lysates up to 24 hrs in presence of cysteine. The class given is physicochemical. The note with it: a549, 24 h. An outline of the steps:
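Compound incubated with A549 cell lysate plus molar excess of cysteine as trapping reagent; cysteine conjugate formation monitored by HPLC–MS for up to 24 h.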

Data set [5] deals with T1, Epidermal growth factor receptor (Homo sapiens, UniProt P00533). Briefly: Inhibition of wild type EGFR autophosphorylation in human A549 cells incubated for 1 hr followed by compound washout measured after 8 hrs by Western blot analysis. The class given is cell-based. (A western blot detects proteins with antibodies after separation by electrophoresis.)
T1 sequence (P00533 whole entry): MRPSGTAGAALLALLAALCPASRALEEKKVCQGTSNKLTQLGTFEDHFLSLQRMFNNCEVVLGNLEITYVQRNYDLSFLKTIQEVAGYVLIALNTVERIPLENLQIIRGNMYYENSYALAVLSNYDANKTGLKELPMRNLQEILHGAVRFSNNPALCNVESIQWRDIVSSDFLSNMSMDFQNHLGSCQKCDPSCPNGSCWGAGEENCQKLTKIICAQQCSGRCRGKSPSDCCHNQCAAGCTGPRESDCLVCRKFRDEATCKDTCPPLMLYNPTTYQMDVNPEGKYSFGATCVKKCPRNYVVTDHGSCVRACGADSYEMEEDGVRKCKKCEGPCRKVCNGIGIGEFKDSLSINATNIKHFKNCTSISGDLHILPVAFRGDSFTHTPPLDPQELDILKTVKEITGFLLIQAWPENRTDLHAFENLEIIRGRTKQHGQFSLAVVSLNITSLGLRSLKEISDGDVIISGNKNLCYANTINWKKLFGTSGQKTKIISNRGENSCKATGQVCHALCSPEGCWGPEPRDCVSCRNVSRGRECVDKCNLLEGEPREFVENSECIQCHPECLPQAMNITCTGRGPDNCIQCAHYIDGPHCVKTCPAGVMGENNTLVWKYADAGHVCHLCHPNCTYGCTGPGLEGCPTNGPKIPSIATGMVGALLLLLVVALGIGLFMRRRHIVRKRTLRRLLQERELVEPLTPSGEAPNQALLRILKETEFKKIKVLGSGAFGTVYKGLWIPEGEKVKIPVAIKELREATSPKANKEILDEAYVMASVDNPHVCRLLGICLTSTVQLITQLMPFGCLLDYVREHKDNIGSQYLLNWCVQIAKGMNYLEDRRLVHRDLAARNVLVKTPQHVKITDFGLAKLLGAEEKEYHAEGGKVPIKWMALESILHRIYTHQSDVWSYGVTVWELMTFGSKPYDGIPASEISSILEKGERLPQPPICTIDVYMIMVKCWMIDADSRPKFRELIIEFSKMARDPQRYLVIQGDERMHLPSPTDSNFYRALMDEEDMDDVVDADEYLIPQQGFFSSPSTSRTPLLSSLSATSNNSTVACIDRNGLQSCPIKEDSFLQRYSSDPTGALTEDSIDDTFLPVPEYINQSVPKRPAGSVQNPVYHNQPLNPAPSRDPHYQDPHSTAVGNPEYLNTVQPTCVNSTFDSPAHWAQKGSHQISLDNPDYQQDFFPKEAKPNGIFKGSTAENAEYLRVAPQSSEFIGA
The target of data set [6] is T1, Epidermal growth factor receptor. The data set is described as follows: Inhibition of wild type EGFR autophosphorylation in human A549 cells incubated for 1 hr followed by compound washout measured at 1 hr by Western blot analysis. It is filed as cell-based.
Data set [7] shares this target. Briefly: Inhibition of wild type EGFR autophosphorylation in human A549 cells at 1 uM incubated for 1 hr followed by compound washout measured after 8 hrs by Western blot analysis. It is filed as cell-based. The method, boiled down: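 A549 cells expressing wild-type EGFR treated 1 h with inhibitor at 1 µM, then washed with drug-free medium; EGFR autophosphorylation in intact cells read by Western blot 8 h after compound removal; percent inhibition as mean of at least two independent experiments ± SEM.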

The target is the same in data set [8].
Data set [9] has the same target. The settings on record: A549, at 1 µM.
For data set [10] the target is unchanged. The settings on record: at 1 µM.

Results on eight molecules are retold here after ChEMBL document CHEMBL2424521, “Long-lasting inhibition of EGFR autophosphorylation in A549 tumor cells by intracellular accumulation of non-covalent inhibitors” (Bioorg Med Chem Lett, 2013).

Broadly, the fraction unbound is the share of the substance not bound to proteins or other matrix. A high value points to much free substance. Broadly, the IC50 is the concentration that inhibits the measured activity by half. A word on the inhibition: it is the relative decrease from the control value, in per cent.

Active and inactive are the calls of the source. The rule behind the calls is not given here.

In the case of `COc1cc2ncnc(Nc3ccc(F)c(Cl)c3)c2cc1OCCCN1CCOCC1` [GEFITINIB], the fraction unbound at 4 h, 1 µM in data set [1] amounted to 0.322. The Drug uptake in the data set on A549 [2] came out at 2.3 µM; in the data set on A549 [3], 271 µM.
As to `C=CC(=O)Nc1ccc2ncnc(Nc3cccc(Br)c3)c2c1`, the Drug uptake in the data set with A549 [2] and in the data set with A549 [3] was below 0.05 µM in each case.
On to `CN(C)CCC(=O)Nc1ccc2ncnc(Nc3cccc(Br)c3)c2c1`, for which the Drug uptake in the data set with A549 [2] was below 0.05 µM; with A549 [3] it was 26 µM.
With `O=C(CCOc1ccccc1)Nc1ccc2ncnc(Nc3cccc(Br)c3)c2c1`, the Stability entry in data set [4] is recorded as “Stable”. Moreover, the values for the Drug uptake with A549 [2] and with A549 [3] were 0.7 µM and 72 µM, respectively.
Turning to `O=C(COc1c(F)c(F)c(F)c(F)c1F)Nc1ccc2ncnc(Nc3cccc(Br)c3)c2c1`, the Stability result in data set [4] is recorded as “Stable”. The figures for the Drug uptake in the data set with A549 [2] and with A549 [3] were 3.6 µM and 240 µM, respectively.
Regarding `Nc1ccc2ncnc(Nc3cccc(Br)c3)c2c1`, the results for the Drug uptake with A549 [2] and with A549 [3] were below 0.05 µM and 13 µM, respectively.
In data set [1], `Brc1cccc(Nc2ncnc3ccc(NCCCN4CCCCC4)cc23)c1` showed a fraction unbound at 4 h, 1 µM of 0.077. Moreover, the Drug uptake came out at 105 µM with A549 [2] and 324 µM with A549 [3]. The IC50 worked out at 14.1 nM in data set [5], 1.7 nM in data set [6] and 0.41 nM in [8]. For the same molecule, the figures for the inhibition in data set [7] and in data set [9] were 90% and 95%, respectively.
`O=C(CCCN1CCCCC1)Nc1ccc2ncnc(Nc3cccc(Br)c3)c2c1`: in [4], the Stability entry is “Stable”. Moreover, the fraction unbound at 4 h, 1 µM in [1] amounted to 0.157. Also, the Drug uptake worked out at 7.2 µM with A549 [2] and 147 µM with A549 [3]. The IC50 in [5] came out at 13.5 nM; in [6], 5.7 nM; in data set [8], 0.63 nM. The figures for the inhibition in data set [7] and in data set [9] were 96% and 98%, respectively. In [10], the inhibition entry is “inactive”.
